From ChEMBL document CHEMBL1137382, “Synthesis and structure-activity relationships of carbazole sulfonamides as a novel class of antimitotic agents against solid tumors” (J Med Chem, 2006)
Each block holds one compound with its values, some of them ahead of it. Active and inactive are the calls of the source. No cut-off for these calls is given here.

Key:
[1] = system: DU-145; experiment: Antiproliferative activity against human DU145 cells after 72 hrs; assay type: functional, cell-based; conditions: DU-145, 72 h
Procedure, shortened: (§1)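 Cells grown in RPMI-1640 with 10% heat-inactivated FCS, penicillin and streptomycin, 5% CO2, 37 °C, used in exponential growth. 5 × 10⁴ cells per well exposed to compound at 0–10 µM for 72 h at 37 °C. IC50 (concentration killing 50% of cells versus untreated controls) determined in duplicate by nonlinear regression.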

[2] = system: CEM (human); experiment: Antiproliferative activity against human CEM cells after 72 hrs
[3] = system: Bel-7402; experiment: Antiproliferative activity against human Bel7402 cells after 72 hrs; assay type: functional, cell-based; conditions: Bel-7402, 72 h; procedure, shortened: as §1
[4] = system: MCF7; experiment: Antiproliferative activity against human MCF7 cells after 72 hrs; assay type: functional, cell-based; conditions: MCF7, 72 h; procedure, shortened: as §1
[5] = system: DMS-79; experiment: Antiproliferative activity against human DMS79 cells after 72 hrs; assay type: functional, cell-based; conditions: DMS-79, 72 h; procedure, shortened: as §1
[6] = Antiproliferative activity against human DND1 cells after 72 hrs; assay type: functional, cell-based; conditions: DND1, 72 h; procedure, shortened: as §1
[7] = system: MOLT-3; experiment: Antiproliferative activity against human Molt3 cells after 72 hrs; assay type: functional, cell-based; conditions: MOLT-3, 72 h; procedure, shortened: as §1
[8] = system: PC-3; experiment: Antiproliferative activity against human PC3 cells after 72 hrs; assay type: functional, cell-based; conditions: PC-3, 72 h; procedure, shortened: as §1
[9] = system: MCF7; experiment: Induction of apoptosis in human MCF7 cell line assessed as increase in cyclin B1 expression upto 48 hrs; assay type: functional, cell-based
Procedure, shortened: (§2)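 MCF-7 cells treated at 0.022–2.2 µM, or at 0.22 µM for 0–48 h. Lysed on ice in Tris/NaCl/NP-40/PMSF/aprotinin buffer and protein measured by Bradford. Blots blocked in 5% milk/TBST and probed with monoclonal antibodies to bcl-2, p53, cdc-2 and cyclin B1, then HRP anti-mouse. Signals detected by ECL on film.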

[10] = system: Bel-7402; experiment: Reduction in tumor volume of human Bel7402 cell xenografted in nude mice at 60 mg/kg, ip; assay type: functional; conditions: Mus musculus, Bel-7402, ip, route intraperitoneal
Procedure, shortened: (§3)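 Female nude mice carry sc xenografts (MCF-7, 8 × 10⁶ cells, after sc estrogen 0.25 mg/mouse 24 h before; or Bel-7402). At 90–120 mm³, mice were randomised into groups of five. Dosing ip q2d for 5–6 weeks, 100 mg/kg for MCF-7 and 60 mg/kg for Bel-7402, with a solvent control. Tumor volume from caliper width and length, mean of n = 5.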

[11] = Toxicity ip dosed mouse; assay type: organism-based; conditions: in vivo
[12] = system: MCF7; experiment: Reduction in tumor volume of human MCF7 cell xenografted in nude mice at 100 mg/kg, ip; assay type: functional; conditions: Mus musculus, route intraperitoneal; procedure, shortened: as §3
[13] = system: MCF7; experiment: Cell cycle arrest in MCF7 cells by accumulation at M phase at 0.22 to 1.1 uM after 24 hrs; assay type: functional, cell-based; conditions: Homo sapiens
Procedure, shortened: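 MCF-7 cells exposed at 0.22 µM for up to 24 h. Cells trypsin/EDTA-harvested (1.5 × 10⁶), PBS-washed, RNase-treated (0.5 µg/µL final, 37 °C, 30 min), fixed in ice-cold 70% ethanol ≥12 h at 4 °C, and stained with propidium iodide (0.1 µg/µL final, 4 °C, 60 min). ≥10⁴ events analysed by flow cytometry. Mitotic arrest also scored on Giemsa-stained cytospins by chromosome spreading.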

[14] = system: MCF7; experiment: Induction of apoptosis in human MCF7 cell line assessed as increase in cdc2 expression upto 48 hrs; assay type: functional, cell-based; procedure, shortened: as §2
[15] = system: MCF7; experiment: Induction of apoptosis in human MCF7 cell line assessed as increase in P-p53 expression upto 48 hrs; assay type: functional, cell-based; procedure, shortened: as §2

Compound: COc1ccc(/C=C\c2cc(OC)c(OC)c(OC)c2)cc1O [COMBRETASTATIN A4]
- IC50 [1]: 0.0093 µM
- IC50 [2]: 0.0019 µM
- IC50 [3]: 0.01 µM
- IC50 [4]: 0.012 µM
- IC50 [5]: 0.124 µM
- IC50 [6]: 0.0025 µM
- IC50 [7]: 0.0093 µM
- IC50 [8]: 0.0028 µM

Compound: COc1cc(OC)c(NS(=O)(=O)c2ccc3c(c2)c2ccccc2n3C)c(OC)c1
- IC50 [2]: 0.07 µM

Compound: COc1cc(NS(=O)(=O)c2ccc3c(c2)c2ccccc2n3C)c(OC)cc1Cl
- IC50 [2]: 0.046 µM

- IC50 [1]: 0.169 µM
- IC50 [3]: 0.135 µM
- IC50 [4]: 0.067 µM
- IC50 [7]: 0.067 µM
- IC50 [8]: 0.09 µM
Compound: CCn1c2ccccc2c2cc(S(=O)(=O)Nc3cc(OC)c(Cl)cc3OC)ccc21
- IC50 [2]: 0.056 µM
- IC50 [6]: 0.09 µM

Compound: COc1cc([C@@H]2c3cc4c(cc3[C@H](O)[C@H]3COC(=O)[C@H]23)OCO4)cc(OC)c1OC [PODOFILOX]
- IC50 [1]: 0.052 µM
- IC50 [2]: 0.0072 µM
- IC50 [3]: 0.0091 µM
- IC50 [4]: 0.015 µM
- IC50 [5]: 0.023 µM
- IC50 [6]: 0.012 µM
- IC50 [7]: 0.014 µM
- IC50 [8]: 0.01 µM

- IC50 [1]: 0.365 µM
- IC50 [3]: 0.219 µM
- IC50 [4]: 0.098 µM
- IC50 [7]: 0.049 µM
- IC50 [8]: 0.78 µM
Compound: CCn1c2ccccc2c2cc(S(=O)(=O)Nc3cc(OC)ccc3OC)ccc21
- IC50 [2]: 0.061 µM
- IC50 [6]: 0.195 µM

Compound: CCn1c2ccccc2c2cc(S(=O)(=O)Nc3cc(Cl)c(OC)cc3OC)ccc21
- IC50 [2]: 0.067 µM

Compound: CCn1c2ccccc2c2cc(S(=O)(=O)Nc3cc(OC)cc(OC)c3)ccc21
- IC50 [2]: 0.974 µM

Compound: CCn1c2ccccc2c2cc(NS(=O)(=O)c3cc(OC)ccc3OC)ccc21
- IC50 [2]: 0.603 µM

Compound: CCn1c2ccccc2c2cc(S(=O)(=O)Nc3cc(C(F)(F)F)cc(C(F)(F)F)c3)ccc21
- IC50 [2]: > 10 µM

Compound: CCn1c2ccccc2c2cc(NS(=O)(=O)c3ccc(OC)cc3N)ccc21
- IC50 [2]: > 10 µM

Compound: COc1cc(NS(=O)(=O)c2ccc3[nH]c4ccccc4c3c2)cc(OC)c1OC
- IC50 [2]: 0.606 µM

Compound: CCn1c2ccccc2c2cc(NS(=O)(=O)c3cccc(OC)c3)ccc21
- IC50 [2]: 0.789 µM

Compound: CCn1c2ccccc2c2cc(S(=O)(=O)Nc3ccc(OC)c(N)c3)ccc21
- IC50 [2]: 2.2 µM

Compound: CCn1c2ccccc2c2cc(NS(=O)(=O)c3ccc(OC)c(OC)c3)ccc21
- IC50 [2]: 2.65 µM

Compound: CCn1c2ccccc2c2cc(S(=O)(=O)Nc3ccc(F)cc3)ccc21
- IC50 [2]: 2.17 µM

Compound: CCn1c2ccccc2c2cc(S(=O)(=O)Nc3ccc(OC)c(Cl)c3)ccc21
- IC50 [2]: 0.482 µM

Compound: CCn1c2ccccc2c2cc(NS(=O)(=O)c3ccc(OC)cc3[N+](=O)[O-])ccc21
- IC50 [2]: > 10 µM

Compound: CCn1c2ccccc2c2cc(NS(=O)(=O)c3ccc(OC)cc3)ccc21
- IC50 [2]: > 10 µM

Compound: CCn1c2ccccc2c2cc(S(=O)(=O)NCc3cc(OC)c(OC)c(OC)c3)ccc21
- IC50 [2]: > 10 µM

Compound: CCn1c2ccccc2c2cc(S(=O)(=O)Nc3ccc(OC)c(OC)c3)ccc21
- IC50 [2]: 2.44 µM

Compound: CCn1c2ccccc2c2cc(NS(=O)(=O)c3cccc(C#N)c3)ccc21
- IC50 [2]: 1.32 µM

Compound: CCn1c2ccccc2c2cc(S(=O)(=O)Nc3cc(OC)c(OC)c(OC)c3)ccc21
- Activity [9]: Active
- IC50 [1]: 0.603 µM
- IC50 [2]: 0.056 µM
- IC50 [3]: 0.201 µM
- inhibition in vivo at 60 mg/kg [10]: 55%
- IC50 [4]: 0.089 µM
- IC50 [5]: 1.9 µM
- IC50 [6]: 0.089 µM
- LD50 [11]: > 500 mg/kg
- IC50 [7]: 0.02 µM
- inhibition in vivo at 100 mg/kg [12]: 75%
- Activity [13]: Active
- IC50 [8]: 0.201 µM
- Activity [14]: Active
- Activity [15]: Active

- IC50 [1]: 0.144 µM
- IC50 [3]: 0.096 µM
- IC50 [4]: 0.048 µM
- IC50 [7]: 0.048 µM
- IC50 [8]: 0.144 µM
Compound: CCn1c2ccccc2c2cc(S(=O)(=O)Nc3ccc(OC)cc3OC)ccc21
- IC50 [2]: 0.057 µM
- IC50 [6]: 0.12 µM

- IC50 [1]: 0.232 µM
- IC50 [3]: 0.116 µM
- IC50 [4]: 0.07 µM
- IC50 [7]: 0.019 µM
- IC50 [8]: 0.116 µM
Compound: COc1cc(NS(=O)(=O)c2ccc3c(c2)c2ccccc2n3C)cc(OC)c1OC
- IC50 [2]: 0.046 µM
- IC50 [5]: 2.09 µM
- IC50 [6]: 0.07 µM

Compound: CCn1c2ccccc2c2cc(S(=O)(=O)Nc3ccc4c(c3)OCO4)ccc21
- IC50 [2]: 6.25 µM

Compound: COc1cc(NS(=O)(=O)c2ccc3oc4ccccc4c3c2)cc(OC)c1OC
- IC50 [2]: > 10 µM

Compound: CCn1c2ccccc2c2cc(S(=O)(=O)Nc3ccc(OC)cc3)ccc21
- IC50 [2]: > 10 µM
